The source of these data is ChEMBL document CHEMBL1255221, “Synthesis and evaluation of selected key methyl ether derivatives of vancomycin aglycon” (2010).

Usually MIC stands for the least concentration at which growth counts as inhibited. A high value points to a need for much substance.

Molecules are shown by their SMILES. Converted amounts (≈) assume the structure as drawn. Some results are limits rather than exact numbers.

Common to all, as to format: functional
Experiment [1] has as its system Enterococcus faecalis. The experiment is described as follows: Antimicrobial activity against vancomycin B-resistant Enterococcus faecalis ATCC 51299. The gist of the method:
(§1)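 MIC measured in a microtiter plate-based antimicrobial assay, in μg/mL. VanA E. faecalis BM4166 is vancomycin- and teicoplanin-resistant; VanB E. faecalis ATCC 51299 is vancomycin-resistant and teicoplanin-sensitive. Both strains carry a vancomycin-inducible resistance pathway, switching from D-Ala-D-Ala to D-Ala-D-Lac cell-wall precursors on glycopeptide exposure.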

The next experiment has as its system Staphylococcus aureus. Briefly: Antimicrobial activity against Staphylococcus aureus ATCC 25923.
Experiment [2] relates to Enterococcus faecalis. The experiment is described as follows: Antimicrobial activity against vancomycin A-resistant Enterococcus faecalis BM 4166. The gist of the method:
as §1

Take `CN[C@H](CC(C)C)C(=O)N[C@H]1C(=O)N[C@@H](CC(N)=O)C(=O)N[C@H]2C(=O)N[C@H]3C(=O)N[C@H](C(=O)N[C@@H](C(=O)OC)c4cc(OC)cc(OC)c4-c4cc3ccc4OC)[C@H](O)c3ccc(c(Cl)c3)Oc3cc2cc(c3OC)Oc2ccc(cc2Cl)[C@H]1O`: the minimal inhibitory concentration (MIC) is 1.25 µg/mL (≈ 1.03 µM) against Enterococcus faecalis [1], 1.25 µg/mL (≈ 1.03 µM) against Staphylococcus aureus and 40 µg/mL (≈ 32.9 µM) in the experiment on Enterococcus faecalis [2].
On to `CN[C@H](CC(C)C)C(=O)N[C@H]1C(=O)N[C@@H](CC(N)=O)C(=O)N[C@H]2C(=O)N[C@H]3C(=O)N[C@H](C(=O)N[C@@H](C(=O)O)c4cc(OC)cc(OC)c4-c4cc3ccc4OC)[C@H](O)c3ccc(c(Cl)c3)Oc3cc2cc(c3OC)Oc2ccc(cc2Cl)[C@H]1O`, for which the values for the MIC against Enterococcus faecalis [1], in the experiment on Staphylococcus aureus and against Enterococcus faecalis [2] were 2.5 µg/mL (≈ 2.08 µM), 1.25 µg/mL (≈ 1.04 µM) and 80 µg/mL (≈ 66.7 µM), respectively.
For `CN[C@H](CC(C)C)C(=O)N[C@H]1C(=O)N[C@@H](CC(N)=O)C(=O)N[C@H]2C(=O)N[C@H]3C(=O)N[C@H](C(=O)N[C@@H](C(=O)O)c4cc(OC)cc(OC)c4-c4cc3ccc4O)[C@H](O)c3ccc(c(Cl)c3)Oc3cc2cc(c3O)Oc2ccc(cc2Cl)[C@H]1O` the same measures were 120 µg/mL (≈ 102 µM), 10 µg/mL (≈ 8.53 µM) and 640 µg/mL (≈ 546 µM).
On to `CN[C@H](CC(C)C)C(=O)N[C@H]1C(=O)N[C@@H](CC(N)=O)C(=O)N[C@H]2C(=O)N[C@H]3C(=O)N[C@H](C(=O)N[C@H](C(=O)O)c4cc(O)cc(O)c4-c4cc3ccc4O)[C@H](O)c3ccc(c(Cl)c3)Oc3cc2cc(c3O)Oc2ccc(cc2Cl)[C@H]1O` [VANCOMYCIN AGLYCON], for which the results for the minimum inhibitory concentration (MIC) with Enterococcus faecalis [1], against Staphylococcus aureus and in the experiment with Enterococcus faecalis [2] were over 40 µg/mL, 0.6 µg/mL (≈ 0.525 µM) and over 100 µg/mL, respectively.
Turning to `CN[C@H](CC(C)C)C(=O)N[C@H]1C(=O)N[C@@H](CC(N)=O)C(=O)N[C@H]2C(=O)N[C@H]3C(=O)N[C@H](C(=O)N[C@@H](C(=O)O)c4cc(OC)cc(O)c4-c4cc3ccc4OC)[C@H](O)c3ccc(c(Cl)c3)Oc3cc2cc(c3O)Oc2ccc(cc2Cl)[C@H]1O`, the figures for the MIC against Enterococcus faecalis [1], against Staphylococcus aureus and in the experiment on Enterococcus faecalis [2] were 120 µg/mL (≈ 102 µM), 10 µg/mL (≈ 8.53 µM) and 640 µg/mL (≈ 546 µM), respectively.
For `CN[C@@H](CC(C)C)C(=O)N[C@H]1C(=O)N[C@@H](CC(N)=O)C(=O)N[C@H]2C(=O)N[C@H]3C(=O)N[C@H](C(=O)N[C@@H](C(=O)O)c4cc(O)cc(O)c4-c4cc3ccc4O)[C@H](O)c3ccc(c(Cl)c3)Oc3cc2cc(c3O[C@@H]2O[C@H](CO)[C@@H](O)[C@H](O)[C@H]2O[C@H]2C[C@](C)(NCc3ccc(-c4ccc(Cl)cc4)cc3)[C@H](O)[C@H](C)O2)Oc2ccc(cc2Cl)[C@H]1O` the same measures were 0.03 µg/mL (≈ 0.0182 µM), 0.03 µg/mL (≈ 0.0182 µM) and 10 µg/mL (≈ 6.06 µM).
In the case of `CN[C@H](CC(C)C)C(=O)N[C@H]1C(=O)N[C@@H](CC(N)=O)C(=O)N[C@H]2C(=O)N[C@H]3C(=O)N[C@H](C(=O)N[C@@H](C(=O)O)c4cc(OC)cc(OC)c4-c4cc3ccc4OC)[C@H](O)c3ccc(c(Cl)c3)Oc3cc2cc(c3O)Oc2ccc(cc2Cl)[C@H]1O`, the MIC against Enterococcus faecalis [1] came out at 10 µg/mL (≈ 8.43 µM); against Enterococcus faecalis [2] it was 640 µg/mL (≈ 540 µM).
The corresponding values for `CN[C@H](CC(C)C)C(=O)N[C@H]1C(=O)N[C@@H](CC(N)=O)C(=O)N[C@H]2C(=O)N[C@H]3C(=O)N[C@H](C(=O)N[C@H](C(=O)O)c4cc(O)cc(O)c4-c4cc3ccc4O)[C@H](O)c3ccc(c(Cl)c3)Oc3cc2cc(c3O[C@@H]2O[C@H](CO)[C@@H](O)[C@H](O)[C@H]2O[C@H]2C[C@](C)(N)[C@H](O)[C@H](C)O2)Oc2ccc(cc2Cl)[C@H]1O` [VANCOMYCIN] are 120 µg/mL (≈ 82.8 µM) and 2000 µg/mL (≈ 1380 µM).
On to `CN[C@H](CC(C)C)C(=O)N[C@H]1C(=O)N[C@@H](CC(N)=O)C(=O)N[C@H]2C(=O)N[C@H]3C(=O)N[C@H](C(=O)N[C@@H](C(=O)O)c4cc(O)cc(O)c4-c4cc3ccc4O)[C@H](O)c3ccc(c(Cl)c3)Oc3cc2cc(c3OC)Oc2ccc(cc2Cl)[C@H]1O`, for which the MIC turned out to be 40 µg/mL (≈ 34.5 µM) against Enterococcus faecalis [1], 1.25 µg/mL (≈ 1.08 µM) with Staphylococcus aureus and 240 µg/mL (≈ 207 µM) with Enterococcus faecalis [2].
